This is a sample that favours compounds with a hit; in the whole collection about 1.5% have one here.
S100A4 inh HTS: inhibitors of S100A4-myosin IIA peptide binding, primary screen, biochemical, fluorescence polarization, TAMRA-MyoIIA peptide; Protein S100-A4 (Homo sapiens), P26447; inhibition, % at 10.7 µM; 0.14% of 360,000 active; AID 652163, 2013;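 active = mean inhibition of at least 70% across replicates, with every replicate also reaching that level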
Target sequence (P26447 whole entry, looked up): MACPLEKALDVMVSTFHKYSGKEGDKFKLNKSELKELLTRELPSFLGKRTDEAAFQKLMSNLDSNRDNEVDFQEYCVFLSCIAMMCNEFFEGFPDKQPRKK
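System – human S100A4 monomer protein, biochemical binding assay · Buffer or medium – Calcium-containing HEPES buffer, pH 7.2 · Timing – 5 min between mix addition and reading · Also added – TAMRA-labelled myosin IIA heavy-chain peptide probe, 5 nM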
ERp5 inh: inhibitors of ERp5-driven insulin aggregation, primary screen, biochemical, turbidity, absorbance 650 nm, single point | inhibition, % at 9.99 µM | 90 min | Protein disulfide-isomerase A6 (Homo sapiens), Q15084 | 0.05% of 350,000 active;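 active = mean replicate inhibition above about 25%, with every replicate also reaching it, limit read from the data, passing the limit was not always enough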
INS-1E GSIS act: GLuc luminescence reporter in INS-1E cells, primary screen for activators of glucose-dependent secretion of insulin; activation, % at 16.6 µM; INS-1E GLuc reporter insulin secretion, 2-3 h; AID 743287, 2014; 0.61% of 370,000 active;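 active = lowest replicate activation of at least 40%, so every replicate reaches that level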;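 note: 0% = median of neutral control wells and 100% = median of IBMX positive control wells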
PDI turbidity: inhibitors of human PDI, primary screen, biochemical, turbidity, single point, plate reader. 0.052% of 350,000 active. PDI insulin aggregation turbidity, A650, 90 min. inhibition, % at 10 µM. Protein disulfide-isomerase (Homo sapiens), P07237;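 active = mean inhibition across replicates of 30% or more, whatever share of single replicates reach that level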
Target sequence (P07237 whole entry, looked up): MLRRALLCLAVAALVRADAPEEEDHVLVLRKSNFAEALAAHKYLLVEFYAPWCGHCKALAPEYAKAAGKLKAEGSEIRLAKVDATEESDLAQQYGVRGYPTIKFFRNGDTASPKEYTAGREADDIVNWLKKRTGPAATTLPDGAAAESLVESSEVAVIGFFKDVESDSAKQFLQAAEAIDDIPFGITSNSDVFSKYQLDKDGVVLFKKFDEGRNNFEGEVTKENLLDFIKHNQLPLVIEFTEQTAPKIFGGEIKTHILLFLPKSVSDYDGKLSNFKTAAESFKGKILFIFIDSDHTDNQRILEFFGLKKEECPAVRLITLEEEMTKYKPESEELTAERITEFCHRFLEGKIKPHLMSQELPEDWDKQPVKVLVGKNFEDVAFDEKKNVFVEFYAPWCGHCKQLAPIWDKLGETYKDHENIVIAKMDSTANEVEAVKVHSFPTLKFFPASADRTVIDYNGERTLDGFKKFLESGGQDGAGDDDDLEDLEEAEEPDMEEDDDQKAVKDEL
SIRT5 block: SIRT5 desuccinylase inhibitors, primary screen, biochemical, fluorescence imaging, single point, set 5; AID 652115, 2013; 1.1% of 330,000 active; inhibition, % at 15 µM; Purified SirT5, succinyl-peptide AMC, trypsin-coupled fluorescence; NAD-dependent protein deacylase sirtuin-5, mitochondrial (Homo sapiens), Q9NXA8; in the data active = inhibition above about 15%
Numbers without * were called inactive; / = no result given; ! = not active in a repeat.

SMILES	S100A4 inh HTS	ERp5 inh	INS-1E GSIS act	PDI turbidity	SIRT5 block
Cc1ccc(S(=O)(=O)Nc2ccc3c(c2)CC(=O)N([C@H](C)CO)C[C@@H](C)[C@@H](CN(C)C(=O)Nc2ccc4c(c2)OCO4)O3)cc1	-2	1	-3	/	-1
CCN(CC)CCNC(=O)c1cc2c(-c3ccc(Cl)cc3)nn(C)c2s1	-4	1	15	-3	/
Cc1ccc(S(=O)(=O)N(C)C[C@@H]2OCCCC[C@@H](C)Oc3ccc(NS(=O)(=O)c4ccc(Cl)cc4)cc3C(=O)N([C@H](C)CO)C[C@H]2C)cc1	-46	7	-1	/	23*
COc1ccc(CNC(=O)CN2C(=O)C3C4C=CC(C4)C3C2=O)cc1 (stereo not drawn)	-1	0	11	2	109*
Cc1ccc2nc(N3C(=O)C(O)=C(C(=O)c4ccco4)C3c3ccc(O)cc3)sc2c1 (stereo not drawn)	-1	4	-38	11	2
CCc1nc2c(nnn2Cc2ccc(F)cc2)c(=O)[nH]1	4	-4	60*	-8	/
Cc1ccn2c(=O)nc(SCC(=O)OCc3ccccc3)nc2c1	1	0	4	5	-2
COc1cccc(S(=O)(=O)N(C)C[C@H]2Oc3cc(C4=CCCC4)ccc3S(=O)(=O)N([C@@H](C)CO)C[C@@H]2C)c1	3	4	-3	/	21*
Cn1c(=O)cc2c3c(c(N4CCCCC4)ccc31)C(=O)c1ccccc1-2	103*	-1	-3	3	-4
Cc1noc(C)c1S(=O)(=O)Nc1ccc2c(c1)C(=O)N([C@@H](C)CO)C[C@@H](C)[C@H](CN(C)Cc1ccc(C(F)(F)F)cc1)OCCCC[C@@H](C)O2	1	8	-10	/	17*
Cc1cc(Cc2cc(C)c(N)cc2C)c(C)cc1N	3	0	24	-4	21*
Cc1ccc(C(=O)N/C(=C\c2ccccc2)C(=O)OCc2ccccc2)cc1	/	/	-23	1	/
CCC(=O)N(C)C[C@@H]1[C@@H](c2ccc(-c3ccccc3F)cc2)[C@H](CO)N1C(C)=O	6	-2	-4	/	22*
CCC(=O)N1CCc2cc(OC)c(OC)cc2C1COc1ccccc1OC (stereo not drawn)	0	0	48*	1	3
Cc1noc(C)c1S(=O)(=O)Nc1ccc2c(c1)C(=O)N([C@H](C)CO)C[C@H](C)[C@H](CN(C)S(=O)(=O)c1c(C)noc1C)OCCCC[C@H](C)O2	5	1	-13	/	7
Cc1ccc(C2NC(=O)c3[nH]nc(-c4ccccc4)c32)cc1 (stereo not drawn)	-3	7	3	/	-6
COc1ccc(S(=O)(=O)Nc2ccc3c(c2)C(=O)N([C@H](C)CO)C[C@H](C)[C@H](CN(C)S(=O)(=O)c2ccc(F)cc2)OCCCC[C@@H](C)O3)cc1	-7	-2	1	/	9
C[C@@H]1CN([C@H](C)CO)C(=O)c2cc(NC(=O)Nc3cccc4ccccc34)ccc2O[C@@H]1CN(C)Cc1ccc(C(=O)Nc2ccccc2N)cc1	16	-1	-2	/	15*
Cc1ccc(Cn2c(O)c(N=NC(=S)Nc3ccccc3F)c3ccccc32)cc1	0	6	2	0	18*
N#CCCn1c2ccccc2c2nc3ccccc3nc21	/	/	41*	6	/
OCCNc1nc(-c2ccccc2)c2cc(Br)ccc2n1	2	6	59*	-1	-1
O=C(CN1C(=O)C2CC=C(Cl)CC2C1=O)Nc1ccc(C(=O)O)cc1 (stereo not drawn)	/	/	/	3	/
CCCNC(=O)[C@@H]1[C@@H](CO)[C@@H]2Cn3c(cccc3=O)[C@H]1N2CCC(F)(F)F	123*	-5	3	/	6
Clc1cccc(Cc2c(-c3ccccc3)nc3ccc(Cl)cn23)c1	-9	2	22	/	-2
N#CCC1(O)C(=O)N(Cc2ccccc2)c2ccccc21 (stereo not drawn)	-2	-3	-2	/	22*
SMILES	S100A4 inh HTS	ERp5 inh	INS-1E GSIS act	PDI turbidity	SIRT5 block
COC(=O)c1ccc2nc(-c3ccc(C)cc3)c(CC(C)(C)C)n2c1	-2	-3	-15	/	15*
O=C1C=CC(=O)N1CCNc1ncc(C(F)(F)F)cc1Cl	-1	2	147*	-1	-1
O=S(=O)(c1ccc2ccccc2c1)N1CCOCC1	2	4	2	1	99*
COc1ccccc1CCn1cnc(-c2ccc(F)cc2)c1CC(C)C	1	2	120*	/	/
CC(C)c1ccc(NC(=O)CNCC(c2ccccc2)N(C)C)cc1 (stereo not drawn)	1	3	-11	13	17*
C/C(=N\NC(N)=O)c1ccc(-n2ccnc2)cc1	3	17	-4	5	22*
CC(C)NC(=O)N(C)C[C@H]1Oc2ncc(-c3ccc(C(=O)N(C)C)cc3)cc2C(=O)N([C@H](C)CO)C[C@@H]1C	-1	1	9	/	-1
O=C(CN1CCOCC1)NCC[C@@H]1CC[C@@H](NS(=O)(=O)c2ccc(Cl)cc2)[C@H](CO)O1	8	6	10	/	-4
CO[C@@H]1CN(C)C(=O)c2cc(NC(=O)c3ccccc3F)ccc2OC[C@@H](C)N(C)C[C@@H]1C	-37	2	12	/	-15
O=C(NCC[C@H]1CC[C@@H](NC(=O)Nc2cc(F)ccc2F)[C@H](CO)O1)Nc1ccc(F)cc1	-13	1	-27	/	33*
C/C=C/c1ccc([C@H]2[C@@H](CO)N(CC3CCCC3)[C@@H]2CNC(=O)NC(C)C)cc1	6	3	-13	/	6
COc1ccc(C2/C=C\CN(Cc3ccncc3)CC(=O)N2Cc2ccc(F)cc2)cc1 (stereo not drawn)	5	1	-19	-7	16*
O=C(O)Cc1ccc(Nc2cnn(C34CC5CC(CC(CC(=O)O)(C5)C3)C4)c(=O)c2Cl)cc1	-1	2	-5	0	15*
CO[C@H]1CN(C)C(=O)c2ccc(NC(=O)Nc3ccc(C(F)(F)F)cc3)cc2OC[C@@H](C)NC[C@@H]1C	5	2	-16	/	6
COc1cc2ccccc2cc1C(=O)Nc1ccc2oc(=O)ccc2c1	1	2	156*	-1	-3
Cc1ccc(S(=O)(=O)Nc2ccc3c(c2)C(=O)N([C@H](C)CO)C[C@H](C)[C@@H](CN(C)S(=O)(=O)c2ccccc2)OCCCC[C@H](C)O3)cc1	-2	-1	-8	/	9
CCN(CC)c1ccc(Nc2cc3n(c(=O)n2)CCc2cc(OC)c(OC)cc2-3)cc1	15	3	26	-10	5
O=C(NCc1ccccn1)Nc1ccc(Cl)cc1Cl	-5	1	20	-5	-2
COc1ccc2c3c([nH]c2c1)[C@H](CO)N(S(C)(=O)=O)CC31CCN(C(=O)c2ccncc2)CC1	9	-7	30	/	0
C[C@@H]1CCCCO[C@@H](CN(C)S(=O)(=O)c2ccc(Cl)cc2)[C@H](C)CN([C@H](C)CO)C(=O)c2cc(NC(=O)NC3CCCCC3)ccc2O1	2	-2	-7	/	4
CCCNC(=O)Cn1sc2nc(C)cc(C)c2c1=O	0	-2	94*	5	-2
CS(=O)(=O)N(CCC#N)Cc1ccco1	-5	-5	14	15	16*
Cc1ccccc1S(=O)(=O)NCC[C@@H]1CC[C@@H](NC(=O)C2CCC2)[C@H](CO)O1	3	-4	4	/	1
CCC(=O)Nc1ccc2c(c1)C(=O)N(C)C[C@@H](OC)[C@H](C)CN[C@@H](C)CO2	0	2	-11	/	-11
